Measurements as given in ChEMBL document CHEMBL2346625 (Bioorg Med Chem, 2013).
In brackets after ≈: the same amount, converted by molar mass.

What was measured:
Streptococcus pyogenes = experiment: Growth inhibition of Streptococcus pyogenes UMAA2616 at 50 uM relative to control; type: organism-based; conditions: in vitro
Procedure, shortened: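 Diluted 1:1000 into THY containing compound at 50 μM in 0.1% DMSO and grown in triplicate at 37 °C to OD600 ≈ 1.0. Growth given as OD600 test/DMSO control; mean of at least three experiments ± SD.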

Liver [1] = experiment: (§1) Half life in mouse liver microsomes at 0.5 to 1 uM by LC-MS/MS analysis; type: ADME, Microsome; conditions: microsomes, 1 µM
[2] = Kinetic solubility of the compound in aqueous Todd Hewitt bacterial media at 0.87 to 99 uM by UV/Vis spectrophotometry; type: physicochemical; conditions: read-out: Kinetic_solubility
Procedure, shortened: (§2)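 10 mM DMSO stocks serially diluted in DMSO, then added 1:100 to Todd-Hewitt broth at 37 °C, giving final 0.87–99 μM. Plate shaken, incubated 5 min at 37 °C, and OD600 read (n = 3). Solubility taken as the midpoint between the first concentration with OD600 ≥ 0.005 AU above background and the preceding concentration, ± half the interval.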

[3] = Kinetic solubility of the compound in phosphate-buffered saline at 0.87 to 99 uM by UV/Vis spectrophotometry; type: physicochemical
Procedure, shortened: as §2, with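 “PBS” for “Todd-Hewitt broth”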

[4] = as §1; type: ADME, Microsome; conditions: liver microsomes
Liver [5] = experiment: Metabolic stability in mouse liver microsomes assessed as oxidation of compound; type: ADME, Microsome
[6] = molecular target: T1, Streptokinase (Streptococcus pyogenes) (UniProt P96471); experiment: Inhibition of Streptococcus pyogenes UMAA2616 streptokinase assessed as cleavage of S-2403 to colored product p-nitroaniline at 50 uM after 2 hrs relative to control
T1 sequence (whole entry): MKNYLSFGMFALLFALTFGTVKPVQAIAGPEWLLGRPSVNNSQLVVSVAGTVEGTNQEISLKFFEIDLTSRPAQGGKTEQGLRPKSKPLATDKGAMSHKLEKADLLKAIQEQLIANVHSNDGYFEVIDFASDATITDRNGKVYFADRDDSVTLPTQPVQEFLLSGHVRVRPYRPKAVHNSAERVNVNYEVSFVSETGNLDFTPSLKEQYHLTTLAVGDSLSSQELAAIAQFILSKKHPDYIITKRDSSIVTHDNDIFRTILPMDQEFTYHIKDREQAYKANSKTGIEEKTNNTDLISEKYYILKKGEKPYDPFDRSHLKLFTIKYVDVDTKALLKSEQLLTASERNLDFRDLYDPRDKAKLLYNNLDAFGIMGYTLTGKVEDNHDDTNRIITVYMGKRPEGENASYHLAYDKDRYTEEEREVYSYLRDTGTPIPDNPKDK
Procedure, shortened: (§3)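 UMAA2616 grown in THY (0.1% DMSO, compound at 5 or 50 μM) at 37 °C to OD600 ≈ 1.0, then centrifuged. Supernatant mixed with PBS, human plasma and S-2403 plasmin substrate and incubated 2 h at 37 °C; A405 read. Activity came from a DMSO-culture standard curve, was corrected for growth by OD600 and expressed as test/control. Mean of at least three experiments ± SD.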

[7] = molecular target: T1, Streptokinase (Streptococcus pyogenes); experiment: Inhibition of Streptococcus pyogenes UMAA2616 streptokinase assessed as cleavage of S-2403 to colored product p-nitroaniline at 5 uM after 2 hrs relative to control; procedure, shortened: as §3
Streptokinase = molecular target: T2, Streptokinase (Streptococcus pyogenes, UniProt P96471)
T2 sequence (P96471 whole entry): T1 sequence (whole entry)

SMILES: C=CCn1c(SCCOC)nc2c(c1=O)C(C)(C)Cc1cc(C(=O)NCc3ccccc3)ccc1-2
- T/C (Streptococcus pyogenes): 1.07

SMILES: C=CCn1c(SCCOC)nc2c(c1=O)C(C)(C)Cc1cc(C(=O)O)ccc1-2
- T/C (Streptococcus pyogenes): 0.86

SMILES: C=CCn1c(SCC(N)=O)nc2c(c1=O)C(C)(C)Cc1ccccc1-2
- T/C (Streptococcus pyogenes): 1
- t1/2 (Liver [1]): < 2 min

SMILES: C=CCn1c(SCc2ccccn2)nc2c(c1=O)C(C)(C)Cc1ccccc1-2
- T/C (Streptococcus pyogenes): 1.05

SMILES: C=CCn1c(SCCOC)nc2c(c1=O)C(C)(C)Cc1ccccc1-2
- t1/2 (Liver [1]): 1.7 min
- solubility kinetic [2]: 22.5 µM (≈ 8.02 µg/mL)

SMILES: C=CCn1c(SCC#N)nc2c(c1=O)C(C)(C)Cc1ccccc1-2
- T/C (Streptococcus pyogenes): 1
- solubility kinetic [3]: 3 µM (≈ 1.01 µg/mL)
- t1/2 (Liver [1]): 20.6 min
- solubility kinetic [2]: 34.5 µM (≈ 11.6 µg/mL)

SMILES: C=CCn1c(SCC)nc2c(c1=O)C(C)(C)Cc1cc(OCCCC)ccc1-2
- T/C (Streptococcus pyogenes): 0.87

SMILES: C=CCn1c(SCc2ccc(OC)cc2)nc2c(c1=O)C1(CCCCC1)Cc1ccccc1-2
- T/C (Streptococcus pyogenes): 1.05

SMILES: C=CCn1c(SCCOC)nc2c(c1=O)C(C)(C)Cc1cc(C(=O)NCCc3c[nH]cn3)ccc1-2
- T/C (Streptococcus pyogenes): 0.99

SMILES: C=CCn1c(SC)nc2c(c1=O)C1(CCCCC1)Cc1ccccc1-2
- t1/2 (Liver [1]): 13.5 min
- solubility kinetic [2]: 22 µM (≈ 7.76 µg/mL)

SMILES: C=CCn1c(SCCO)nc2c(c1=O)C(C)(C)Cc1ccccc1-2
- T/C (Streptococcus pyogenes): 0.06

SMILES: C=CCn1c(SCC(=O)OCC)nc2c(c1=O)C(C)(C)Cc1ccccc1-2
- T/C (Streptococcus pyogenes): 1.01

SMILES: C=CCn1c(SCc2ccccc2)nc2c(c1=O)C(C)(C)Cc1ccccc1-2
- solubility kinetic [2]: 9 µM (≈ 3.5 µg/mL)

SMILES: CCSc1nc2c(c(=O)n1CC(F)(F)F)C(C)(C)Cc1ccc(OC)cc1-2
- T/C (Streptococcus pyogenes): 1.01
- half-life [4]: 3 min

SMILES: C=CCn1c(SCC)nc2c(c1=O)C(C)(C)Cc1cc(OCCc3ccccc3)ccc1-2
- T/C (Streptococcus pyogenes): 1.01

SMILES: C=CCn1c(SCCOC)nc2c(c1=O)C1(CCCCC1)Cc1ccccc1-2
- T/C (Streptococcus pyogenes): 0.99
- Stability (Liver [5]): Stable
- t1/2 (Liver [1]): 6.4 min
- solubility kinetic [2]: 9 µM (≈ 3.57 µg/mL)

SMILES: CCn1c(SCc2ccccc2)nc2c(c1=O)C1(CCCC1)Cc1ccccc1-2
- T/C (Streptococcus pyogenes): 1.07

SMILES: C=CCn1c(SCC)nc2c(c1=O)C(C)(C)Cc1cc(OCCCCCCC)ccc1-2
- T/C (Streptococcus pyogenes): 1.05

SMILES: C=CCn1c(NCC)nc2c(c1=O)C1(CCCCC1)Cc1ccccc1-2
- T/C (Streptococcus pyogenes): 0.32
- solubility kinetic [2]: 9 µM (≈ 3.15 µg/mL)

SMILES: C=CCn1c(SCC)nc2c(c1=O)C(C)(C)Cc1cc(OCCOC)ccc1-2
- T/C (Streptococcus pyogenes): 0.85

SMILES: C=CCn1c(OCC)nc2c(c1=O)C(C)(C)Cc1ccccc1-2
- T/C (Streptococcus pyogenes): 0.5
- t1/2 (Liver [1]): 0.9 min

SMILES: COCCSc1nc2c(c(=O)n1CCc1ccc(OC)cc1)C(C)(C)Cc1ccccc1-2
- T/C (Streptococcus pyogenes): 0.97
- T/C [6]: 0.61
- T/C [7]: 0.71
- half-life [4]: 9.4 min

SMILES: C=CCn1c(NCC)nc2c(c1=O)C(C)(C)Cc1cc(CC(=O)OCC)ccc1-2
- T/C (Streptococcus pyogenes): 1.02

SMILES: C=CCn1c(SCCN(C)C)nc2c(c1=O)C1(CCCCC1)Cc1ccccc1-2
- T/C (Streptococcus pyogenes): 0.88

SMILES: C=CCn1c(OCC)nc2c(c1=O)C1(CCCCC1)Cc1ccccc1-2
- T/C (Streptococcus pyogenes): 1.02
- solubility kinetic [2]: 14.5 µM (≈ 5.08 µg/mL)

SMILES: C=CCn1c(NCC)nc2c(c1=O)C(C)(C)Cc1ccccc1-2
- T/C (Streptococcus pyogenes): 0.06
- t1/2 (Liver [1]): 1.1 min

SMILES: C=CCn1c(SCC)nc2c(c1=O)C(C)(C)Cc1ccc(OCCOC)cc1-2
- T/C (Streptococcus pyogenes): 1.02

SMILES: CCn1c(SCCOC)nc2c(c1=O)C(C)(C)Cc1ccccc1-2
- T/C (Streptococcus pyogenes): 0.39
- t1/2 (Liver [1]): 0.8 min

SMILES: C=CCn1c(SCCCC)nc2c(c1=O)C1(CCCCC1)Cc1ccccc1-2 [CCG-2979]
- T/C (Streptococcus pyogenes): 0.95
- solubility kinetic [3]: 2 µM (≈ 0.789 µg/mL)
- IC50 (Streptokinase): > 50 µM
- t1/2 (Liver [1]): 37.2 min
- solubility kinetic [2]: 9 µM (≈ 3.55 µg/mL)

SMILES: C=CCn1c(SCc2ccccc2)nc2c(c1=O)C1(CCCCC1)Cc1ccccc1-2 [CCG-102487]
- T/C (Streptococcus pyogenes): 0.96
- IC50 (Streptokinase): > 50 µM
- t1/2 (Liver [1]): 0.6 min
- solubility kinetic [2]: 9 µM (≈ 3.86 µg/mL)

SMILES: C=CCn1c(SCc2ccc(NC(C)=O)cc2)nc2c(c1=O)C1(CCCCC1)Cc1ccccc1-2
- T/C (Streptococcus pyogenes): 0.96
